Experimental data as given in ChEMBL document CHEMBL1153580, “Synthesis and pharmacological investigation of 3-(substituted 1-phenylethanone)-4-(substituted phenyl)-1, 2, 3, 4-tetrahydropyrimidine-5-carboxylates” (Eur J Med Chem, 2009).

What was measured:
Rattus norvegicus [1] = assay: Antihypertensive activity in Norwegian albino rat assessed as inhibition of DOCA salt-induced systolic blood pressure at 10 mg/kg, po after 300 mins by non-invasive tail-cuff method; format: functional; conditions: Artery, 5 h
Procedure, shortened: (§1)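 Male rats (200–250 g), uninephrectomized under pentobarbital (50 mg/kg i.p.); one week later DOCA s.c. 30–50 mg/kg/week, with 1% w/v NaCl in drinking water. Groups of six, trained in restrainer, tail warmed at 33–34 °C. Compound in 0.5% CMC, 10 mg/kg orally. Systolic pressure read by tail-cuff before dosing and from 1 h after; three readings averaged. ANOVA.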

Rattus norvegicus [2] = assay: Antihypertensive activity in Norwegian albino rat assessed as inhibition of DOCA salt-induced systolic blood pressure at 10 mg/kg, po after 180 mins by non-invasive tail-cuff method; format: functional; conditions: Artery, 3 h; procedure, shortened: as §1
Mus musculus = assay: Analgesic activity against acetic acid-induced writhing in Swiss albino mouse assessed as protection at 20 mg/kg, po; format: functional
Procedure, shortened: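 Swiss albino mice (25–30 g), six per group, habituated 30 min individually in the test cage. Compound in 1% CMC given p.o. at 20 mg/kg. 1 h later, acetic acid injected i.p.; writhes (arching of back, body elongation, hind-limb extension) counted 5–15 min after injection. % inhibition = (n−n′)/n×100, where n and n′ are mean writhes in control and test.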

Rattus norvegicus [3] = assay: Antihypertensive activity in Norwegian albino rat assessed as inhibition of DOCA salt-induced systolic blood pressure at 10 mg/kg, po after 60 mins by non-invasive tail-cuff method; format: functional; conditions: Artery, 1 h; procedure, shortened: as §1
Rattus norvegicus [4] = assay: Antihypertensive activity in Norwegian albino rat assessed as inhibition of DOCA salt-induced systolic blood pressure at 10 mg/kg, po after 480 mins by non-invasive tail-cuff method; format: functional; conditions: Artery, 8 h; procedure, shortened: as §1
Rattus norvegicus [5] = assay: Antihypertensive activity in Norwegian albino rat assessed as inhibition of DOCA salt-induced systolic blood pressure at 10 mg/kg, po after 15 mins by non-invasive tail-cuff method; format: functional; conditions: Artery, 0.25 h
Rattus norvegicus [6] = assay: Antihypertensive activity in Norwegian albino rat assessed as inhibition of DOCA salt-induced diastolic blood pressure at 10 mg/kg, po after 180 mins by invasive carotid artery cannulation method; format: functional; conditions: 3 h
Procedure, shortened: (§2)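 Male rats (200–250 g), uninephrectomized and given DOCA s.c. (30–50 mg/kg/week) with 1% NaCl drinking water. Anesthetized with pentobarbital (35 mg/kg i.p.); left carotid artery cannulated and exteriorized. After recovery and a baseline reading, compound given orally by feeding needle. Diastolic pressure recorded via transducer at 15, 30, 60, 120 and 180 min. Mean ± S.E.M.; repeated-measures ANOVA.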

Rattus norvegicus [7] = assay: Antihypertensive activity in Norwegian albino rat assessed as inhibition of DOCA salt-induced systolic blood pressure at 10 mg/kg, po after 30 mins by non-invasive tail-cuff method; format: functional; conditions: Artery, 0.5 h
Rattus norvegicus [8] = assay: Antihypertensive activity in Norwegian albino rat assessed as inhibition of DOCA salt-induced systolic blood pressure at 10 mg/kg, po after 360 mins by non-invasive tail-cuff method; format: functional; conditions: Artery, 6 h; procedure, shortened: as §1
Rattus norvegicus [9] = assay: Antihypertensive activity in Norwegian albino rat assessed as inhibition of DOCA salt-induced diastolic blood pressure at 10 mg/kg, po after 15 mins by invasive carotid artery cannulation method; format: functional; conditions: 0.25 h; procedure, shortened: as §2
Rattus norvegicus [10] = assay: Antihypertensive activity in Norwegian albino rat assessed as inhibition of DOCA salt-induced systolic blood pressure at 10 mg/kg, po after 120 mins by non-invasive tail-cuff method; format: functional; conditions: Artery, 2 h; procedure, shortened: as §1
Rattus norvegicus [11] = assay: Antihypertensive activity in Norwegian albino rat assessed as inhibition of DOCA salt-induced diastolic blood pressure at 10 mg/kg, po after 60 mins by invasive carotid artery cannulation method; format: functional; conditions: 1 h; procedure, shortened: as §2
Rattus norvegicus [12] = assay: Antiinflammatory activity in Norwegian albino rat assessed as inhibition of carrageenan-induced paw edema at 100 mg/kg, po after administered 60 mins prior to carrageenan-challenge measured after 1 hr; format: functional
Procedure, shortened: (§3)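 Compound given orally as 100 mg/kg suspension in 0.5% CMC. 60 min later, carrageenan injected sub-plantar into the left hind paw. Paw volume measured within 30 s of injection, then at 1–5 h. % inhibition = [1−(Dt/Dc)]×100, where Dt and Dc are mean relative paw-volume changes in test and control. ANOVA.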

Rattus norvegicus [13] = assay: Antihypertensive activity in Norwegian albino rat assessed as inhibition of DOCA salt-induced systolic blood pressure at 10 mg/kg, po after 420 mins by non-invasive tail-cuff method; format: functional; conditions: Artery, 7 h; procedure, shortened: as §1
Rattus norvegicus [14] = assay: Gastrointestinal toxicity in albino rat assessed as ulcerogenic index at 50 mg/kg, po; format: organism-based; design: dose 50 mg/kg, route oral; conditions: in vivo
Procedure, shortened: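 Albino rats (150–200 g), six per group, food but not water withheld 24 h. Compound given p.o. at 50 mg/kg; controls received 1% methyl cellulose. Rats fed 17 h, then killed; stomach opened along greater curvature and examined under 4× magnifier. Lesions scored as large (>2 mm), small (1–2 mm) or punctiform (<1 mm). Severity index = treated mean score minus control mean score.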

Rattus norvegicus [15] = assay: Antiinflammatory activity in Norwegian albino rat assessed as inhibition of carrageenan-induced paw edema at 100 mg/kg, po after administered 60 mins prior to carrageenan-challenge measured after 5 hrs; format: functional; procedure, shortened: as §3
Rattus norvegicus [16] = assay: Antihypertensive activity in Norwegian albino rat assessed as inhibition of DOCA salt-induced systolic blood pressure at 10 mg/kg, po after 240 mins by non-invasive tail-cuff method; format: functional; conditions: Artery, 4 h; procedure, shortened: as §1
Rattus norvegicus [17] = assay: Antihypertensive activity in Norwegian albino rat assessed as inhibition of DOCA salt-induced diastolic blood pressure at 10 mg/kg, po after 120 mins by invasive carotid artery cannulation method; format: functional; conditions: 2 h; procedure, shortened: as §2
Rattus norvegicus [18] = assay: Antihypertensive activity in Norwegian albino rat assessed as inhibition of DOCA salt-induced diastolic blood pressure at 10 mg/kg, po after 30 mins by invasive carotid artery cannulation method; format: functional; conditions: 0.5 h; procedure, shortened: as §2
Rattus norvegicus [19] = assay: Antihypertensive activity in Norwegian albino rat assessed as inhibition of DOCA salt-induced diastolic blood pressure at 10 mg/kg, po after 240 mins by invasive carotid artery cannulation method; format: functional; conditions: 4 h
Rattus norvegicus [20] = assay: Antiinflammatory activity in Norwegian albino rat assessed as inhibition of carrageenan-induced paw edema at 100 mg/kg, po after administered 60 mins prior to carrageenan-challenge measured after 3 hrs; format: functional; procedure, shortened: as §3

Structure (SMILES) | inhibition in vivo at 10 mg/kg (Rattus norvegicus [1]) [%] | inhibition in vivo at 10 mg/kg (Rattus norvegicus [2]) [%] | Activity (Mus musculus) [%] | inhibition in vivo at 10 mg/kg (Rattus norvegicus [3]) [%] | inhibition in vivo at 10 mg/kg (Rattus norvegicus [4]) [%] | inhibition in vivo at 10 mg/kg (Rattus norvegicus [5]) [%] | inhibition in vivo at 10 mg/kg (Rattus norvegicus [6]) [%] | inhibition in vivo at 10 mg/kg (Rattus norvegicus [7]) [%] | inhibition in vivo at 10 mg/kg (Rattus norvegicus [8]) [%] | inhibition in vivo at 10 mg/kg (Rattus norvegicus [9]) [%] | inhibition in vivo at 10 mg/kg (Rattus norvegicus [10]) [%] | inhibition in vivo at 10 mg/kg (Rattus norvegicus [11]) [%] | inhibition in vivo at 100 mg/kg (Rattus norvegicus [12]) [%] | inhibition in vivo at 10 mg/kg (Rattus norvegicus [13]) [%] | UI (Rattus norvegicus [14]) | inhibition in vivo at 100 mg/kg (Rattus norvegicus [15]) [%] | inhibition in vivo at 10 mg/kg (Rattus norvegicus [16]) [%] | inhibition in vivo at 10 mg/kg (Rattus norvegicus [17]) [%] | inhibition in vivo at 10 mg/kg (Rattus norvegicus [18]) [%] | inhibition in vivo at 100 mg/kg (Rattus norvegicus [20]) [%] | further results
CCOC(=O)C1=C(C)NC(OC)N(CC(=O)c2ccc(OC)cc2)C1c1ccc(OC)cc1 (stereo unspecified) | 40.1 | 27.8 | 51.33 | 15.1 | 48.6 | 1.57 | 39.4 | 6.58 | 41.9 | 3.33 | 21.6 | 23.5 | 37.7 | 46.5 | 0.2 | 47.2 | 36 | 31.1 | 12.1 | 39.8 | inhibition in vivo at 10 mg/kg (Rattus norvegicus [19]): 48.8%
CCOC(=O)C1=C(C)NC(OC)N(CC(=O)c2ccccc2)C1c1ccc(Cl)cc1 (stereo unspecified) | 28.4 | 22.9 | 37.87 | 15.2 | 35.6 | 0.91 |  | 1.87 | 29.7 |  | 20.5 |  | 39.8 | 32.1 | 0.45 | 42 | 25.6 |  |  | 41 | 
CCOC(=O)C1=C(C)NC(OC)N(CC(=O)c2ccccc2)C1c1ccc(C)cc1 (stereo unspecified) | 38.3 | 28 |  | 13.7 | 45.5 | 0.59 | 35.5 | 1.87 | 42 | 2.2 | 17.4 | 23.1 | 37.8 | 44 |  | 38.9 | 36.8 | 30.6 | 9.79 | 37.9 | inhibition in vivo at 10 mg/kg (Rattus norvegicus [19]): 48.7%
CCOC(=O)C1=C(C)NC(OC)N(CC(=O)c2ccccc2)C1c1ccc(OC)cc1 (stereo unspecified) | 41.4 | 28 | 59.76 | 13.7 | 45.9 | 1.57 | 37.9 | 6.58 | 42.9 | 2.3 | 20.4 | 22.9 | 38.8 | 45 | 0.75 | 52.6 | 36 | 30.9 | 10.6 | 40.5 | inhibition in vivo at 10 mg/kg (Rattus norvegicus [19]): 48.2%
CCOC(=O)C1=C(C)NC(OC)N(CC(=O)c2ccc(Cl)cc2)C1c1ccc(C)cc1 (stereo unspecified) | 39.5 | 28 | 53.17 | 13.8 | 45.7 | 1.61 | 37.8 | 11.1 | 42 | 2.35 | 24 | 22.5 | 37.1 | 44 | 0.76 | 47.3 | 36.8 | 30.4 | 10.5 | 38.8 | inhibition in vivo at 10 mg/kg (Rattus norvegicus [19]): 47.8%
CCOC(=O)C1=C(C)NC(OC)N(CC(=O)c2ccc(OC)cc2)C1c1ccc(O)cc1 (stereo unspecified) | 26.3 | 21.6 |  | 12.7 | 31 | 0.27 |  | 1.43 | 28 |  | 19.6 |  | 37.6 | 29.4 |  | 39.9 | 23.3 |  |  | 38.2 | 
COc1ccc2c(c1)c(CC(=O)O)c(C)n2C(=O)c1ccc(Cl)cc1 [INDOMETHACIN] |  |  |  |  |  |  |  |  |  |  |  |  | 46.4 |  |  | 52.6 |  |  |  | 51.8 | 
COC(=O)C1=C(C)NC(C)=C(C(=O)OC)C1c1ccccc1[N+](=O)[O-] [NIFEDIPINE] | 44.2 | 25 |  | 12.9 | 46.6 | 1.29 | 39.4 | 4.44 | 44.5 | 2.51 | 19.7 | 23.6 |  | 45.5 |  |  | 35.5 | 30.8 | 11.7 |  | inhibition in vivo at 10 mg/kg (Rattus norvegicus [19]): 48.4%
CCOC(=O)C1=C(C)NC(OC)N(CC(=O)c2ccccc2)C1c1ccc(O)cc1 (stereo unspecified) | 28.5 | 23 | 40.33 | 15.2 | 35.5 | 0.59 |  | 1.87 | 31.4 |  | 21.8 |  | 39.8 | 33 | 0.18 | 42 | 27.8 |  |  | 40.9 | 
CCOC(=O)C1=C(C)NC(OC)N(CC(=O)c2ccccc2)C1c1ccccc1 (stereo unspecified) | 26.3 | 21.6 | 40.14 | 13 | 31 | 0.59 |  | 1.43 | 28.7 |  | 19.6 |  | 39.8 | 29.4 | 0.16 | 42 | 23.3 |  |  | 41 | 
CC(C)Cc1ccc(C(C)C(=O)O)cc1 (stereo unspecified) [IBUPROFEN] |  |  | 62.55 |  |  |  |  |  |  |  |  |  |  |  | 1.97 |  |  |  |  |  | 
